Common to all, as to assay type: functional
Test [1] has as its system Staphylococcus aureus. Put plainly: Antimicrobial activity against vancomycin-resistant Staphylococcus aureus VRS2 assessed as reduction in bacterial growth incubated for 18 to 20 hrs at 37 degC by broth microdilution method. Summed up:
(§1)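 Modified CLSI broth microdilution. Bacterial suspension of about 1 × 10^5 CFU/mL in tryptic soy broth. Each agent was added in triplicate to the first row and serially diluted down the plate. Plates were incubated at 37 °C for 18-20 h. MIC was read as the lowest concentration with no visible growth.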

The subject of test [2] is Staphylococcus aureus. Kind of test: Antimicrobial activity against vancomycin-intermediate-resistant Staphylococcus aureus NRS1 assessed as reduction in bacterial growth incubated for 18 to 20 hrs at 37 degC by broth microdilution method. Summed up:
as §1
(In general: Broth dilution looks for growth in wells or tubes with falling amounts of substance.)

Test [3] deals with Staphylococcus aureus. Kind of test: Antimicrobial activity against methicillin-sensitive Staphylococcus aureus NRS72 assessed as reduction in bacterial growth incubated for 18 to 20 hrs at 37 degC by broth microdilution method. Summed up: as §1
The test system of test [4] is Staphylococcus aureus. Put plainly: Antimicrobial activity against methicillin-resistant Staphylococcus aureus USA700 assessed as reduction in bacterial growth incubated for 18 to 20 hrs at 37 degC by broth microdilution method. In outline:
as §1

The subject of test [5] is Staphylococcus aureus. Kind of test: Antimicrobial activity against methicillin-resistant Staphylococcus aureus USA100 assessed as reduction in bacterial growth incubated for 18 to 20 hrs at 37 degC by broth microdilution method. In outline: as §1
The test system of test [6] is Staphylococcus aureus. Kind of test: Antimicrobial activity against methicillin-resistant Staphylococcus aureus USA500 assessed as reduction in bacterial growth incubated for 18 to 20 hrs at 37 degC by broth microdilution method. In outline:
as §1

The test system of test [7] is Staphylococcus aureus. Kind of test: Antimicrobial activity against methicillin-resistant Staphylococcus aureus NRS119 assessed as reduction in bacterial growth incubated for 18 to 20 hrs at 37 degC by broth microdilution method. Summed up:
as §1

Test [8] concerns Staphylococcus aureus. Put plainly: Antimicrobial activity against methicillin-resistant Staphylococcus aureus USA300 assessed as reduction in bacterial growth incubated for 18 to 20 hrs at 37 degC by broth microdilution method. In outline:
as §1

Test [9] has as its system Staphylococcus aureus. Kind of test: Antimicrobial activity against methicillin-resistant Staphylococcus aureus USA200 assessed as reduction in bacterial growth incubated for 18 to 20 hrs at 37 degC by broth microdilution method. In outline:
as §1

In brackets after ≈: the same amount, converted by molar mass.

In general, MIC refers to the lowest concentration found to suppress growth.

Take `[C-]#[N+]c1ccccc1/C=C(\CC)c1ccc(F)cc1`: the MIC in the test with Staphylococcus aureus [1] worked out at 32 µM (≈ 8.04 µg/mL); in the test with Staphylococcus aureus [2], 8 µM (≈ 2.01 µg/mL); in the test with Staphylococcus aureus [3] it was 8 µM (≈ 2.01 µg/mL); in the test with Staphylococcus aureus [4], 8 µM (≈ 2.01 µg/mL); in the test with Staphylococcus aureus [5], 16 µM (≈ 4.02 µg/mL); with Staphylococcus aureus [6] it was 16 µM (≈ 4.02 µg/mL). Also, the minimal inhibitory concentration (MIC) with Staphylococcus aureus [7] is 64 µM (≈ 16.1 µg/mL); with Staphylococcus aureus [8], 32 µM (≈ 8.04 µg/mL); in the test on Staphylococcus aureus [9] it was 16 µM (≈ 4.02 µg/mL).

Regarding `[C-]#[N+]c1ccccc1/C=C/c1ccc(CCCC)cc1`, the minimal inhibitory concentration (MIC) in the test on Staphylococcus aureus [1], in the test on Staphylococcus aureus [3], in the test with Staphylococcus aureus [6], in the test on Staphylococcus aureus [7], in the test with Staphylococcus aureus [8] and in the test with Staphylococcus aureus [9] was > 128 µM each time.

Regarding `[C-]#[N+]c1ccccc1/C=C(\C)c1ccccc1`, the MIC with Staphylococcus aureus [1] was > 128 µM; with Staphylococcus aureus [2], 4 µM (≈ 0.877 µg/mL); in the test with Staphylococcus aureus [3], 8 µM (≈ 1.75 µg/mL); with Staphylococcus aureus [4] it was 16 µM (≈ 3.51 µg/mL); in the test with Staphylococcus aureus [5], 8 µM (≈ 1.75 µg/mL); with Staphylococcus aureus [6], > 128 µM. In addition, the minimum inhibitory concentration (MIC) in the test with Staphylococcus aureus [7] was > 128 µM; with Staphylococcus aureus [8], > 128 µM; in the test with Staphylococcus aureus [9], 64 µM (≈ 14 µg/mL).

As for `[C-]#[N+]c1ccccc1/C=C(\CCCC)c1ccccc1`, the MIC in the test with Staphylococcus aureus [1] worked out at 64 µM (≈ 16.7 µg/mL); in the test with Staphylococcus aureus [2], 16 µM (≈ 4.18 µg/mL); in the test with Staphylococcus aureus [3] it was 32 µM (≈ 8.36 µg/mL); with Staphylococcus aureus [4], 16 µM (≈ 4.18 µg/mL); in the test with Staphylococcus aureus [5], 32 µM (≈ 8.36 µg/mL); with Staphylococcus aureus [6], 32 µM (≈ 8.36 µg/mL). The figures for the minimal inhibitory concentration (MIC) in the test on Staphylococcus aureus [7], in the test with Staphylococcus aureus [8] and in the test with Staphylococcus aureus [9] were > 128 µM, > 128 µM and 32 µM (≈ 8.36 µg/mL), respectively.

For the compound `[C-]#[N+]c1cccc(/C=C/c2cccnc2)c1`, the MIC was found to be 64 µM (≈ 13.2 µg/mL) with Staphylococcus aureus [1]; 64 µM (≈ 13.2 µg/mL) with Staphylococcus aureus [2]; 64 µM (≈ 13.2 µg/mL) in the test with Staphylococcus aureus [3]; 64 µM (≈ 13.2 µg/mL) in the test with Staphylococcus aureus [4]; 32 µM (≈ 6.6 µg/mL) in the test with Staphylococcus aureus [5]; 64 µM (≈ 13.2 µg/mL) with Staphylococcus aureus [6]. The MIC in the test on Staphylococcus aureus [7] is 64 µM (≈ 13.2 µg/mL); with Staphylococcus aureus [8] it was 32 µM (≈ 6.6 µg/mL); in the test with Staphylococcus aureus [9], 64 µM (≈ 13.2 µg/mL).

Take `[C-]#[N+]c1ccccc1-c1ccccc1`: the MIC with Staphylococcus aureus [1] is > 128 µM; in the test with Staphylococcus aureus [2], 8 µM (≈ 1.43 µg/mL); in the test on Staphylococcus aureus [3] it was > 128 µM; in the test with Staphylococcus aureus [4], 16 µM (≈ 2.87 µg/mL); in the test with Staphylococcus aureus [5], 16 µM (≈ 2.87 µg/mL); with Staphylococcus aureus [6] it was > 128 µM. Besides, the MIC in the test on Staphylococcus aureus [7] was > 128 µM; in the test on Staphylococcus aureus [8], > 128 µM; with Staphylococcus aureus [9] it was 16 µM (≈ 2.87 µg/mL).

With `Nc1ccccc1CCc1ccccc1`, the minimum inhibitory concentration (MIC) is > 64 µM in the test on Staphylococcus aureus [1]; 8 µM (≈ 1.58 µg/mL) in the test with Staphylococcus aureus [2]; > 128 µM with Staphylococcus aureus [3]; > 64 µM with Staphylococcus aureus [4]; > 128 µM in the test with Staphylococcus aureus [5]; > 64 µM with Staphylococcus aureus [6]. For the same compound, the minimal inhibitory concentration (MIC) in the test with Staphylococcus aureus [7] is > 128 µM; in the test with Staphylococcus aureus [8] it was > 128 µM; with Staphylococcus aureus [9], 32 µM (≈ 6.31 µg/mL).

As for `[C-]#[N+]c1ccc(/C=C/c2ccccn2)cc1`, the MIC in the test on Staphylococcus aureus [1] worked out at 64 µM (≈ 13.2 µg/mL); in the test on Staphylococcus aureus [2] it was 64 µM (≈ 13.2 µg/mL); in the test on Staphylococcus aureus [3], 64 µM (≈ 13.2 µg/mL); with Staphylococcus aureus [4], 128 µM (≈ 26.4 µg/mL); in the test on Staphylococcus aureus [5], 128 µM (≈ 26.4 µg/mL); in the test with Staphylococcus aureus [6] it was 64 µM (≈ 13.2 µg/mL). The MIC in the test on Staphylococcus aureus [7] was 128 µM (≈ 26.4 µg/mL); in the test with Staphylococcus aureus [8] it was 32 µM (≈ 6.6 µg/mL); with Staphylococcus aureus [9] it was 128 µM (≈ 26.4 µg/mL).

On to `[C-]#[N+]c1ccccc1CCc1ccccc1`, for which the MIC in the test on Staphylococcus aureus [1] was determined as 64 µM (≈ 13.3 µg/mL); in the test on Staphylococcus aureus [2] it was 2 µM (≈ 0.415 µg/mL); with Staphylococcus aureus [3] it was 64 µM (≈ 13.3 µg/mL); with Staphylococcus aureus [4] it was 32 µM (≈ 6.63 µg/mL); in the test on Staphylococcus aureus [5], 4 µM (≈ 0.829 µg/mL); with Staphylococcus aureus [6], 128 µM (≈ 26.5 µg/mL). Besides, the MIC was determined as 2 µM (≈ 0.415 µg/mL) in the test on Staphylococcus aureus [7], 4 µM (≈ 0.829 µg/mL) with Staphylococcus aureus [8] and 16 µM (≈ 3.32 µg/mL) in the test on Staphylococcus aureus [9].

As to `[C-]#[N+]c1ccc(C)cc1-c1ccc(C(C)(C)C)cc1`, the MIC with Staphylococcus aureus [1] was > 128 µM; in the test with Staphylococcus aureus [2], 4 µM (≈ 0.997 µg/mL); with Staphylococcus aureus [3] it was > 128 µM; in the test on Staphylococcus aureus [4], 16 µM (≈ 3.99 µg/mL); with Staphylococcus aureus [5] it was 16 µM (≈ 3.99 µg/mL); in the test with Staphylococcus aureus [6] it was > 128 µM. Also, the minimum inhibitory concentration (MIC) with Staphylococcus aureus [7] is 64 µM (≈ 16 µg/mL); in the test on Staphylococcus aureus [8], > 128 µM; in the test on Staphylococcus aureus [9], 16 µM (≈ 3.99 µg/mL).

`[C-]#[N+]c1ccccc1/C=C(\CC)c1ccc(C(F)(F)F)cc1`: the MIC in the test on Staphylococcus aureus [1] stood at 16 µM (≈ 4.82 µg/mL); in the test with Staphylococcus aureus [2], 8 µM (≈ 2.41 µg/mL); in the test with Staphylococcus aureus [3], 8 µM (≈ 2.41 µg/mL); with Staphylococcus aureus [7], 64 µM (≈ 19.3 µg/mL); in the test on Staphylococcus aureus [8] it was 32 µM (≈ 9.64 µg/mL).

The values are drawn from ChEMBL document CHEMBL3611989, “Discovery and characterization of aryl isonitriles as a new class of compounds versus methicillin- and vancomycin-resistant Staphylococcus aureus” (Eur J Med Chem, 2015).
